# M4 ag – CHRM4 agonism in calcium assay | P08173 | AID 624127 | activation, % at 3 µM | 360,000 compounds, 0.14% hits | CHO-K1 hM4/Gqi5, Fluo-8 calcium fluorescence; vehicle 0%, full acetylcholine response 100%;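 active = activation above the run mean over all test wells plus 3 SD, cut at about 32% in these data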;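 also: peak over basal fluorescence ratio per well then scaled between controls; 0% = DMSO wells and 100% = acetylcholine at EC100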
# CHRM5 PAM – CHRM5 positive allosteric modulation. CHO-K1 hM5, Fluo-8 calcium, ACh EC20 PAM; 0% = ACh EC20, 100% = ACh EC100. 360,000 compounds, 0.3% hits. activation, % at 3 µM;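 active = activation above the run cutoff, the mean activation of all test compounds plus 3 SD, cut at about 18% in these data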
# Target sequence (P08912 whole entry, looked up): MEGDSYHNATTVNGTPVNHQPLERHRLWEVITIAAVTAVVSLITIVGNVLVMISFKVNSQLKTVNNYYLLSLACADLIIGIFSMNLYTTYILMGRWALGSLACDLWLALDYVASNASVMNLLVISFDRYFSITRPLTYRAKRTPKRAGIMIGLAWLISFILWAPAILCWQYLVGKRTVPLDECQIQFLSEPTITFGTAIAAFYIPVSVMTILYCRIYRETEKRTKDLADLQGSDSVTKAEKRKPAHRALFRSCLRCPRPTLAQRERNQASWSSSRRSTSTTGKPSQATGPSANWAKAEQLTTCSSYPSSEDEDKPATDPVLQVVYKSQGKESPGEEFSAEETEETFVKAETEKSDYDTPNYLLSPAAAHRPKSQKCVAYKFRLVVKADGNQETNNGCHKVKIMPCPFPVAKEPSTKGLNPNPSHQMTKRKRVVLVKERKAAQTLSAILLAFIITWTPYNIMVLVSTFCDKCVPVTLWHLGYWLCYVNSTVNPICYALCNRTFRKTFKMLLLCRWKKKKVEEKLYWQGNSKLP
#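 System – CHO-K1 hM5 cells · Compound – 3 µM, single dose · Incubation – compound preincubation 140 s before EC20 acetylcholine addition · Technique – Fluo-8 calcium fluorescence · Measure – Max/basal fluorescence ratio as % of EC20–EC100 ACh window · Benchmarks – low control EC20 acetylcholine (0%), high control EC100 acetylcholine (100%) · Replication – singlicate, one well per test compound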
# M4 PAM – potentiates acetylcholine response at human M4 receptor. P08173. CHO-K1 hM4/Gqi5, Fluo-8 calcium fluorescence, ACh EC20; 0% = ACh EC20, 100% = maximal ACh. activation, % at 3 µM. 360,000 compounds, 0.4% hits. AID 624126;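 active = activation above its plate's cutoff, the mean activation of sample wells plus 3 SD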
# M5 ag – agonists of human muscarinic M5 receptor (CHRM5). P08912. CHO-K1 hM5 cells, Fluo-8 calcium fluorescence; 0% DMSO wells, 100% maximal acetylcholine response. activation, % at 3 µM. 360,000 compounds, 0.19% hits;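 active = activation above the run's mean over test compounds plus 3 SD, cut at about 23% in these data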;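 also: signal is peak over basal fluorescence ratio across the kinetic read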
# CHRM4 antagonist – antagonists of human muscarinic M4 receptor (CHRM4) | P08173 | CHO-hM4 cells, ACh EC80, Fluo-8 calcium fluorescence | inhibition, % at 3 µM | 360,000 compounds, 0.73% hits;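 active = inhibition above its plate's cutoff, the mean inhibition of sample wells plus 3 SD, cut at about 27% in these data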;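 also: 0% = acetylcholine EC80 with DMSO and 100% = DMSO without agonist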
# M5 antag – blocks acetylcholine activation of human M5 receptor | P08912 | 360,000 compounds, 0.59% hits | CHO-hM5 cells, Fluo-8 calcium fluorescence, ACh EC80 | inhibition, % at 3 µM;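 active = inhibition above a per-plate cutoff, the mean of that plate's test compounds plus 3 SD, cut at about 27% in these data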;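 also: 0% = acetylcholine EC80 with DMSO and 100% = DMSO without agonist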
# Numbers without * were called inactive; ! = not active in a repeat. An excerpt weighted towards active compounds, which were near 1.8% of everything screened.
SMILES,M4 ag,CHRM5 PAM,M4 PAM,M5 ag,CHRM4 antagonist,M5 antag
Cc1cccc(NC(=O)CCc2ccccc2)c1C,0,26*,3,0,-15,-18
O=C(/C=C/c1ccco1)N(Cc1cccc(Cl)c1)C1CCS(=O)(=O)C1 (stereo unspecified),18,-20,-20,-5,-8,27*
c1ccc(CNc2nc(-c3ccccn3)nc3ccccc23)cc1,9,2,10,2,-7,-7
Cc1ccc(S(=O)(=O)N2C3CCCCC3O[C@H]2CC(=O)OCc2ccccc2)cc1 (stereo partly specified),7,-4,-5,-1,1,5
CCC(C)NC(=O)C(NS(=O)(=O)c1cccc2nsnc12)c1ccccc1 (stereo unspecified),1,35*,5,-9,-15,-2
CN1CCN(CCC(=O)N2c3ccccc3Sc3ccc(Cl)cc32)CC1,0,-15,-20,-7,21,9
Cc1ccc(C)c(N2CCN(CCCNC(=O)Cn3cc4c(n3)CCCCC4)CC2)c1,-3,-10,-19,-1,100*,4
Cc1ccc(-c2nc3c(Cl)cc(C(F)(F)F)cn3c2Cc2ccccc2C(F)(F)F)cc1,1,-1,18,-1,-9,-3
CCOC(=O)c1oc2ccc(Cl)cc2c1NC(C)=O,2,1,20*,-1,-9,8
CCCCn1c(=NC(=O)c2ccco2)c(C(=O)OCC)cc2c(=O)n3cccc(C)c3nc21,5,22*,8,3,-11,-12
COCCCC1CCN(Cc2cn[nH]c2-c2cc(OC)c(OC)c(OC)c2)CC1,0,1,3,3,-6,8
Cc1ccc(C)c(/C(O)=C2\C(=O)C(=O)N(CCCn3ccnc3)C2c2cccnc2)c1 (stereo unspecified),0,20*,6,-1,-13,8
Cc1csc(SCC(=O)N(C)CC(=O)Nc2ccc(F)cc2)n1,0,3,-4,1,4,7
CCCCNC(=O)CN(C1CCCCC1)S(C)(=O)=O,0,6,0,1,12,-5
Cn1nc(C(F)(F)F)c(-c2cccc(C(F)(F)F)c2)c1NC(=O)Nc1ccc(F)cc1,14,-26,-14,3,8,34*
COc1cccc(C=C(C(C)=O)C(=O)c2ccccc2)c1,2,0,0,4,2,6
CC(=O)CC(=O)Nc1ccn(-c2ccccc2)n1,1,20*,0,-1,-1,6
COc1ccc(NS(=O)(=O)c2ccc(C(=O)N3CCCCCC3)cc2)cc1,23,-30,-6,24*,-7,11
OC(COC(c1ccccc1)c1ccccc1)CN1CCCCC1 (stereo unspecified),2,-9,-4,-11,2,3
COc1cc(/C=N/N2C(=O)CSC2=S)cc(Br)c1O,69*,-21,-30,56*,8,10
COc1cc(O)oc1C=Nc1ccc(Cl)cc1,1,-4,17*,-3,-17,0
CN(C)CCCN(C(=O)COc1ccc(Cl)cc1)c1nc2ccc(F)cc2s1,14,8,-6,2,11,1
CCCN(CCO)CCCc1ccccc1,1,6,6,-4,7,-3
CCOC(=O)c1ccc(NC(=O)CSc2nnc(-c3cccs3)n2CC)cc1,1,-2,12,3,-2,1
COc1cccc(/C=C/C(=O)OCC(=O)NCCCc2ccccc2)c1OC,0,6,-2,3,-3,7
SMILES,M4 ag,CHRM5 PAM,M4 PAM,M5 ag,CHRM4 antagonist,M5 antag
O=C1NC(=S)N/C1=C\c1ccc(Oc2ccc(C(F)(F)F)cc2[N+](=O)[O-])c(Cl)c1,1,19*,15,3,18,-9
S=C(c1ccc(-c2ccc(Cl)cc2Cl)o1)N1CCCCC1,-1,6,-8,-6,5,-10
O=C(Cc1ccc(Cl)cc1)Nc1ccccc1C(=O)N1CCCCC1,1,-12,-3,0,3,28*
COc1ccc(/C=N/N=C2/NC(=O)C(c3ccccc3)S2)c(OC)c1 (stereo unspecified),0,18*,13,-7,1,-6
O=C(Nc1ccccc1C(=O)NC1CC1)c1ccc([N+](=O)[O-])o1,5,-6,-2,4,-6,0
Cc1ccccc1C(O)c1cccnc1 (stereo unspecified),1,3,4,-1,-10,0
CCN1CCN(C(=O)c2ccc(Cl)c(S(=O)(=O)N(C)c3ccccc3)c2)CC1,3,5,20*,0,-1,-2
CCOC(=O)N1CCN(C(=O)CSCC(=O)Nc2nc(-c3ccc(OC)cc3)cs2)CC1,5,-1,-6,6,6,3
Cc1ccc(-c2csc(N3CCN(CCCn4c(-c5ccncc5)nc5ccccc54)CC3)n2)cc1,6,-24,-6,-6,12,18
Cc1ccc(NC(=O)CSc2nnc(-c3cc(C)[nH]n3)n2N)c(C)c1,-1,10,13,-3,-20,-6
Cc1ccc2nc(NCCNC(=O)c3ccccc3)c(C#N)cc2c1,0,12,-14,0,51*,5
CN(C)CCOC(=O)NCC12CC3CC(CC(C3)C1)C2,2,6,-9,-6,-5,6
CC1(c2ccc(OC(F)F)cc2)NC(=O)N(/N=C/c2c(O)ccc3ccccc23)C1=O (stereo unspecified),1,0,20*,0,8,2
CCc1c(C)nc(SCC(N)=O)c(C#N)c1C,1,-1,0,1,-1,5
O=C1CC(SC(=NCc2ccc3c(c2)OCO3)Nc2ccccc2)C(=O)N1c1ccccc1 (stereo unspecified),1,14,24*,0,-19,-7
CCOC(=O)CC(=O)CSc1nnc2sc3ccccc3n12,6,35*,-1,-9,-16,-15
CC1CN(C)C(C)CC1OC(=O)C(c1ccccc1)c1ccccc1 (stereo unspecified),1,-29,-15,-17,61*,68*
COc1ccc2sc(-c3ccc(S(C)(=O)=O)cc3)c(C#CCO)c2c1,7,-16,-2,2,6,17
CCCCn1c(=NC(=O)c2ccco2)c(C(=O)OCC)cc2c(=O)n3ccccc3nc21,2,-10,-4,-8,-5,-4
CN(CCN(C)C(C)(C)C)C(=O)C(c1ccccc1)c1ccccc1,1,-35,-55,-20,91*,31*
CC1=[N+](C)c2c(ccc3cccnc23)C1(C)C,13,-18,-19,2,35*,37*
Cc1cn([C@@H](CCCCNC(=O)OC(C)(C)C)C(=O)NCCCCCCCCCCC(=O)N2CCN(C(=O)OC(C)(C)C)CC2)nn1,28,-40,-16,0,40*,19

# Screening results deposited in PubChem BioAssay by The Scripps Research Institute Molecular Screening Center.
